The values below come from BindingDB's records for doi:10.1021/jm970159v (National Taiwan University, 1998).

For orientation: Ki means the equilibrium dissociation constant of an inhibitor or competing ligand from its target.

One assay addresses Histamine H1 receptor (Cavia porcellus, UniProt P31389). The assay can be described thus: Compound is evaluated for binding affinity towards Histamine H1 receptor using [3H]pyrilamine in guinea pig lung at 10 uM. The procedure, abridged: (§1)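 Single-concentration screen at 10 µM in contract radioligand binding assays. Records whether inhibition of specific radioligand binding stayed below 50%.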

The next assay has as its target D(3) dopamine receptor (Homo sapiens, UniProt P35462). The assay can be described thus: Compound is evaluated for binding affinity towards recombinant human Dopamine receptor D3 using [3H]spiperone in CHO cells at 10 uM. In outline:
as §1

The target of assay [1] is Sigma non-opioid intracellular receptor 1 (Cavia porcellus) (UniProt Q60492). The assay is described as follows: Compound is evaluated for binding affinity towards Sigma receptor using [3H]pentazocine in guinea pig brain.
Chain of Sigma non-opioid intracellular receptor 1 (Cavia porcellus) (Q60492 whole entry, looked up): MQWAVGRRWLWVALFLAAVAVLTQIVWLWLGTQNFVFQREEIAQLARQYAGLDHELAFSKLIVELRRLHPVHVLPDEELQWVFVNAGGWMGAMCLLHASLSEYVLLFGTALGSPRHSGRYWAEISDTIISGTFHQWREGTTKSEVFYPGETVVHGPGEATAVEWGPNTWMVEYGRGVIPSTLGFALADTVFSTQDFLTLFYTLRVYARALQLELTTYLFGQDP

Chain of Histamine H1 receptor (P31389 whole entry): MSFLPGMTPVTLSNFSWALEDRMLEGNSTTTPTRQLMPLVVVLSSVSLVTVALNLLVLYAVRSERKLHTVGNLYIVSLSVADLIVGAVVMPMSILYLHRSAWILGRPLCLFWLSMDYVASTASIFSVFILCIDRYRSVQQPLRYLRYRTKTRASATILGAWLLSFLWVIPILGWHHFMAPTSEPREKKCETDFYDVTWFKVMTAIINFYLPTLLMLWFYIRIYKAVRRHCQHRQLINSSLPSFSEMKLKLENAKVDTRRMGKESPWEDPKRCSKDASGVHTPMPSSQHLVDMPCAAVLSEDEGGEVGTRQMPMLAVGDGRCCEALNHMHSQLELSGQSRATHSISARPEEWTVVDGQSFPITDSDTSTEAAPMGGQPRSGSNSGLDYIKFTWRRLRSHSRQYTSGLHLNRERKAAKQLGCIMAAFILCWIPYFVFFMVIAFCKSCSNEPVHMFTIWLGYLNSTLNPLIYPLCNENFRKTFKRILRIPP
Chain of D(3) dopamine receptor (P35462 as listed by the source): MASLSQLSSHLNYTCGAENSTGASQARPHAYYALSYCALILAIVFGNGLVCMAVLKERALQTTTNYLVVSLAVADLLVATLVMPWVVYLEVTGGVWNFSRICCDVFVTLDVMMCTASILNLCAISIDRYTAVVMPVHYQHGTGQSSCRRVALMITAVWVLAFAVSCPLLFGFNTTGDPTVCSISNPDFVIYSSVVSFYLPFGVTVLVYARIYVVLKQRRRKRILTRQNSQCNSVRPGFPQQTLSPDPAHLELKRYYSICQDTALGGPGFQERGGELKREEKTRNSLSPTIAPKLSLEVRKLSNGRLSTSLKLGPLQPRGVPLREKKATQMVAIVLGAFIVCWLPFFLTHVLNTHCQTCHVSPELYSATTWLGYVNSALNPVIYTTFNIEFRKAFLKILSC

Take `COc1ccccc1N1CCN(C[C@H]2CN=C3c4ccccc4N=C(SC)N32)CC1`: the Ki at Histamine H1 receptor and on D(3) dopamine receptor was greater than 10 µM throughout.

In turn, `COc1ccccc1N1CCN(CC2CN3C(=O)Nc4ccccc4C3=N2)CC1` (stereo not drawn) [2-[4-(2-Methoxy-phenyl)-piperazin-1-ylmethyl]-2,6-dihydro-3H-imidazo[1,2-c]quinazolin-5-one] came in with a Ki in assay [1] of 4 µM.

Consider `COc1ccccc1N1CCN(Cc2cn3c(=O)[nH]c4ccccc4c3n2)CC1` [2-[4-(2-Methoxy-phenyl)-piperazin-1-ylmethyl]-6H-imidazo[1,2-c]quinazolin-5-one], for which, in assay [1], the Ki came out at 0.743 µM. The same measure, in the same setting: for `Oc1nc2ccccc2c2ncc(CN3CCN(c4ccccc4Cl)CC3)n12` [3-[4-(2-Chloro-phenyl)-piperazin-1-ylmethyl]-6H-imidazo[1,2-c]quinazolin-5-one] the value was 1.5 µM; for `COc1ccccc1N1CCN(CC2CN=C3c4ccccc4NC(=O)N32)CC1` (stereo not drawn) [3-[4-(2-Methoxy-phenyl)-piperazin-1-ylmethyl]-2,6-dihydro-3H-imidazo[1,2-c]quinazolin-5-one], greater than 6.27 µM.

In assay [1], `COc1ccccc1N1CCN(Cc2cnc3c4ccccc4nc(O)n23)CC1` [3-[4-(2-Methoxy-phenyl)-piperazin-1-ylmethyl]-6H-imidazo[1,2-c]quinazolin-5-one] gave a Ki of 6.52 µM. `COc1ccccc1N1CCN(CCn2c(=O)[nH]c3ccccc3c2=O)CC1` [3-{2-[4-(2-Methoxy-phenyl)-piperazin-1-yl]-ethyl}-1H-quinazoline-2,4-dione] showed an inhibition constant Ki in assay [1] greater than 10 µM.
